As usually defined, the IC50 is the point on the concentration scale where inhibition reaches its midpoint. By inhibition is commonly meant the change of the read-out against control, counted positive when it falls. Usually EC50 stands for the concentration needed to bring the measured effect to its halfway point.

Experimental findings from ChEMBL document CHEMBL3352729, “Hydroxybenzothiophene Ketones Are Efficient Pre-mRNA Splicing Modulators Due to Dual Inhibition of Dyrk1A and Clk1/4” (ACS Med Chem Lett, 2014) are described below.

Activity calls are given as the source filed them. The calls are words filed in the database; no cut-off is given here.

Experiment [1] addresses T1, Dual specificity tyrosine-phosphorylation-regulated kinase 1B (Homo sapiens, UniProt Q9Y463). Description: Inhibition of recombinant Dyrk1B (unknown origin) using KKISGRLSPIMTEQ-NH2 peptide substrate.
Target sequence in this assay (Q9Y463 whole entry): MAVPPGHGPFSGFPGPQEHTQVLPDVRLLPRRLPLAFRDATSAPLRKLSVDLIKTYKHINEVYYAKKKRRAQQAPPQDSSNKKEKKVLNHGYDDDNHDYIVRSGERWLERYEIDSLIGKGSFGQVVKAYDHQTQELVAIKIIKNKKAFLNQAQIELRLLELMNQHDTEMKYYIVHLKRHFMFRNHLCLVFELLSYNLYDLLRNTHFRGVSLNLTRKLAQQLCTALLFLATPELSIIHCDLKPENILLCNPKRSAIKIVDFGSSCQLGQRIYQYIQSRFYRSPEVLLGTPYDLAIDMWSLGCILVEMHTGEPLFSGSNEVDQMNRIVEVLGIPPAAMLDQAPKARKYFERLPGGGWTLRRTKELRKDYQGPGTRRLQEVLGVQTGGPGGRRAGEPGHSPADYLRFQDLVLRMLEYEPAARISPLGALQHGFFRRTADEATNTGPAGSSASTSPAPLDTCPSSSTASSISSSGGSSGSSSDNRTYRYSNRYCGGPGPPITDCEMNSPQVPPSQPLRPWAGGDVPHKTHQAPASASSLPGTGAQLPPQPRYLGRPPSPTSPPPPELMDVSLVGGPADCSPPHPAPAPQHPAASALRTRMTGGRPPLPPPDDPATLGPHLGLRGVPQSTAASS
The target of experiment [2] is T2, Dual specificity protein kinase CLK1 (Homo sapiens, UniProt P49759). Description: Inhibition of recombinant Clk1 (unknown origin) using GRSRSRSRSR peptide substrate. Summed up: (§1)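 Kinase activity was measured in a cell-free assay with recombinant enzyme and peptide substrate at 100 μM ATP. Values are reported as IC50.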
Target sequence in this assay (P49759 whole entry): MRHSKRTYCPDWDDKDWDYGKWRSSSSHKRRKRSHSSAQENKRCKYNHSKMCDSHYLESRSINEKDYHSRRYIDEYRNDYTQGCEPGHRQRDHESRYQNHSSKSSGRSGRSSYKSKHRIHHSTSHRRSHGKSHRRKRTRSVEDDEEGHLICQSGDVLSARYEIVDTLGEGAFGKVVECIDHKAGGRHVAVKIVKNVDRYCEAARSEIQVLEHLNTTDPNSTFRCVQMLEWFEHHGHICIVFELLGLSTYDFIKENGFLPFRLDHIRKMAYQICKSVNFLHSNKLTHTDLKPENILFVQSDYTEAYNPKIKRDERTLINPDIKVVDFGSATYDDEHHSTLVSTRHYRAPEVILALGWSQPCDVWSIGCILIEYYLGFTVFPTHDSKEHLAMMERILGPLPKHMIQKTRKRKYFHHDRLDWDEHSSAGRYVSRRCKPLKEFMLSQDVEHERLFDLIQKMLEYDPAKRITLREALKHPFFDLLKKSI
For experiment [3], the target named is Casein kinase II subunit alpha (Homo sapiens) (UniProt P68400). Description: Inhibition of CK2alpha (unknown origin) at 5 uM.
Sequence of Casein kinase II subunit alpha (Homo sapiens) (P68400 whole entry, looked up): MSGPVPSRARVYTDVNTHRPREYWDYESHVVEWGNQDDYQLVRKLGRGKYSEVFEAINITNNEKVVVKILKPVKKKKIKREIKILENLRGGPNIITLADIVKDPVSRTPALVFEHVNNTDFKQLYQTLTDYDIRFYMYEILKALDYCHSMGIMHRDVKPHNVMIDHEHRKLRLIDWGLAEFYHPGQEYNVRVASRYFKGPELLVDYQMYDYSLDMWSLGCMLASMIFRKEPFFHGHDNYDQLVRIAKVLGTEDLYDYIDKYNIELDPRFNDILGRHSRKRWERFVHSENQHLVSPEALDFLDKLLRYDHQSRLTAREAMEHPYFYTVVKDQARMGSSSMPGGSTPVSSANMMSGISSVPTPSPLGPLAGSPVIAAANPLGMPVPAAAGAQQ
Experiment [4] has as its target T3, Dual specificity tyrosine-phosphorylation-regulated kinase 1A (Homo sapiens, UniProt Q13627). Description: Inhibition of recombinant Dyrk1A (unknown origin) using KKISGRLSPIMTEQ-NH2 peptide substrate. Summed up:
as §1

The target in experiment [5] is T4, Dual specificity tyrosine-phosphorylation-regulated kinase 2 (Homo sapiens) (UniProt Q92630).
T4 sequence (whole entry): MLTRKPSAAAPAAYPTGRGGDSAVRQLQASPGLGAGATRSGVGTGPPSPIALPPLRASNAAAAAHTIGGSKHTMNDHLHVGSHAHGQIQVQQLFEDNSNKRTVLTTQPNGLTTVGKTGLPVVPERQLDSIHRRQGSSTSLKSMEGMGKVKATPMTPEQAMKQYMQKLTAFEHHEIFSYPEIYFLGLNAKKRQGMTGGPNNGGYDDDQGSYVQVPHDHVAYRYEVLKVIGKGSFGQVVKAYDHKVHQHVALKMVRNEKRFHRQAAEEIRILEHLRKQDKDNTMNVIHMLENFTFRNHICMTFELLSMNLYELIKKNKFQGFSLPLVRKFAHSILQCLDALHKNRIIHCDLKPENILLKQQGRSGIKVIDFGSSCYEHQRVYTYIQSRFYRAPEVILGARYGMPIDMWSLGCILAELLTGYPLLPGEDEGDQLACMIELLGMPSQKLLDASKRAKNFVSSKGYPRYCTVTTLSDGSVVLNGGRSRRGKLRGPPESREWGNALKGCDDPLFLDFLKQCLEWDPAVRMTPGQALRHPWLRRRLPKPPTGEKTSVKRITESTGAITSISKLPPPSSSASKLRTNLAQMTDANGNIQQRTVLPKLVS
Description: Inhibition of recombinant Dyrk2 (unknown origin) using KKISGRLSPIMTEQ-NH2 peptide substrate at 5 uM.

The target of experiment [6] is T1, Dual specificity tyrosine-phosphorylation-regulated kinase 1B. Description: Inhibition of recombinant Dyrk1B (unknown origin) using KKISGRLSPIMTEQ-NH2 peptide substrate at 5 uM.
Target sequence in this assay (Q9Y463 whole entry, looked up): as the sequence (Q9Y463 whole entry) above
Experiment [7] has as its target T2, Dual specificity protein kinase CLK1. Description: Inhibition of recombinant Clk1 (unknown origin) using GRSRSRSRSR peptide substrate at 5 uM.
Target sequence in this assay (P49759 whole entry, looked up): as the sequence (P49759 whole entry) above
Experiment [8] can be described thus: Modulation of Clk/sty pre-mRNA splicing in human STO cells assessed as concentration required to 5 fold increase in mature Clk1 mRNA level by RT-PCR analysis.
Experiment [9] can be described thus: Modulation of Clk/sty pre-mRNA splicing in human STO cells assessed as concentration required to increase in mature Clk2 mRNA level by RT-PCR analysis. It is filed as functional, cell-based. The settings on record: in the assay text read “Clk1” for “Clk2”. In short, it runs like this: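 STO cells were treated for 4 h with compound added to the culture medium, with 0.05% DMSO as control. Total RNA was purified, and the Clk1/Sty splicing pattern was analysed by RT-PCR. Read-outs were the concentration for a 5-fold increase, the concentration for half-maximal generation of mature Clk1 mRNA, and the maximum fold increase over DMSO. Data are means of three independent experiments run in triplicate.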

Experiment [10] is described as follows: Modulation of Clk/sty pre-mRNA splicing in human STO cells assessed as concentration required to increase in mature Clk1 mRNA level by RT-PCR analysis relative to control.
The test system of a further experiment is STO. Description: Modulation of pre-mRNA splicing in human STO cells assessed as increase in mature Clk1 mRNA production at 10 to 20 uM by RT-PCR analysis.
The target in experiment [11] is T5, 17-beta-hydroxysteroid dehydrogenase type 1 (Homo sapiens) (UniProt P14061).
T5 sequence (whole entry): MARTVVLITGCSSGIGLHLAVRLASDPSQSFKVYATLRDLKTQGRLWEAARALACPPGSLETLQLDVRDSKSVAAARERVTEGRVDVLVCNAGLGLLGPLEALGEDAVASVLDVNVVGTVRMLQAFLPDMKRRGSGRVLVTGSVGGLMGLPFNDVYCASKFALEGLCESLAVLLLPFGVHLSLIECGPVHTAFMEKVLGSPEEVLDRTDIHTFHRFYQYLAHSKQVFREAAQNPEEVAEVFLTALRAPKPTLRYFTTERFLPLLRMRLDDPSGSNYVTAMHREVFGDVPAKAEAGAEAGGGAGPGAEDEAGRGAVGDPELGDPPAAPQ
Description: Inhibition of 17-betaHSD1 (unknown origin) at 5 uM.

The nature of experiment [12]: Modulation of Clk/sty pre-mRNA splicing in human STO cells assessed as concentration required to increase in mature Clk1 mRNA level by RT-PCR analysis.
The target in experiment [13] is T6, 17-beta-hydroxysteroid dehydrogenase type 1 (Homo sapiens, UniProt P14061).
T6 sequence (P14061 whole entry): T5 sequence (whole entry)
Description: Inhibition of 17-betaHSD1 (unknown origin).

In experiment [14] the target is T3, Dual specificity tyrosine-phosphorylation-regulated kinase 1A. Description: Inhibition of recombinant Dyrk1A (unknown origin) using KKISGRLSPIMTEQ-NH2 peptide substrate at 5 uM.

Regarding `O=C(c1ccc(O)cc1)c1cc2cc(O)ccc2o1`, the figures for the IC50 in experiment [1], in [2] and in experiment [4] were 1300 nM, 1000 nM and 9700 nM, respectively. Moreover, the inhibition was found to be 17% in experiment [3] and 38% in experiment [5].
The like results for `N#Cc1cccc(C(=O)c2cc3cc(O)ccc3s2)c1` were, in that order, 2300 nM, 400 nM, 6000 nM, 10% and 6%.
The like results for `O=C(c1cc2cc(O)ccc2s1)c1cc(O)ccc1F` were, in that order, 400 nM, 50 nM, 2000 nM, 20% and 30%.
Consider `O=C(c1cccc(O)c1)c1cc2cc(O)ccc2[nH]1`, for which the IC50 in experiment [2] came out at 2000 nM; in [4] it was 15000 nM. The figures for the inhibition in experiment [3], in experiment [5] and in [6] were 22%, 24% and 41%, respectively.
In the case of `Cc1cc(C(=O)c2cc3cc(O)ccc3s2)ccc1O`, the results for the inhibition in [7] and in experiment [5] were 25% and 8%, respectively. For the same compound, the IC50 came to 7000 nM in [1] and 11000 nM in experiment [4].
`CC(=O)c1cc2cc(O)ccc2s1`: the Activity in [8] came to 1.1 µM. Besides, in experiment [9], the EC50 came out at 8900 nM. Moreover, the IC50 worked out at 100 nM in experiment [1], 60 nM in [2] and 200 nM in experiment [4]. The “fold change (FC)” value in [10] was 21.4. In addition, the results for the inhibition in experiment [3] and in [5] were 9% and 46%, respectively. Further, in the experiment with STO, the result was Active. For the same compound, the inhibition entry in [11] was “inactive”.
For `Cn1c(C(=O)c2cccc(O)c2)cc2cc(O)ccc21`, the IC50 in experiment [1] is 2700 nM; in experiment [2], 2100 nM; in [4] it was 3400 nM. Also, the inhibition worked out at 31% in experiment [3] and 25% in [5].
The like results for `O=C(c1cccc(O)c1)c1cc2cc(O)ccc2o1` were, in that order, 6100 nM, 1900 nM, 3100 nM, 21% and 34%.
For `CCN1/C(=C/C(C)=O)Sc2ccc(OC)cc21`, the Activity in experiment [8] was 3.1 µM. For the same compound, the EC50 in experiment [9] was 6600 nM. Also, in experiment [10], the “fold change (FC)” value was found to be 17.
With `O=C(c1ccc(F)c(O)c1)c1cc2cc(O)ccc2s1`, the values for the IC50 in [1], in experiment [2] and in [4] were 400 nM, 300 nM and 1200 nM, respectively. In addition, the inhibition is 15% in experiment [3] and 27% in experiment [5].
As to `O=C(c1cccc(O)c1)c1cc2ccccc2s1`, the figures for the inhibition in [3], in experiment [5] and in experiment [6] were 24%, 15% and 6%, respectively. For the same compound, the IC50 in experiment [4] came out at 42000 nM.
For the compound `COc1ccc2sc(C(=O)N(C)OC)cc2c1`, the Activity in [8] worked out at 2.4 µM. The IC50 in [1] stood at 1600 nM; in experiment [2] it was 100 nM; in experiment [4], 900 nM. Moreover, the “fold change (FC)” value in experiment [10] came out at 8.1. Also, the inhibition in experiment [5] amounted to 41%. Besides, in experiment [12], the EC50 stood at 2100 nM. The inhibition result in experiment [11] is “inactive”.
On to `O=C(c1ccc(O)cc1)c1cc2cc(O)ccc2s1`, for which the 50% inhibitory concentration (IC50) in experiment [1] was 800 nM; in experiment [2], 300 nM; in [4], 3400 nM. Besides, the inhibition was determined as 33% in [3] and 25% in experiment [5].
In the case of `Cc1ccc(C(=O)c2cc3cc(O)ccc3s2)cc1O`, the Activity in [8] stood at 1.9 µM. Also, the EC50 in [9] was 1800 nM. Further, the IC50 in experiment [1] was 200 nM; in experiment [2], 50 nM; in experiment [4], 200 nM; in experiment [13] it was 195 nM. In experiment [10], the “fold change (FC)” value was 9.5. The results for the inhibition in experiment [3] and in [5] were 10% and 50%, respectively. The result in the experiment on STO was Active.
For the compound `O=C(c1ccccc1)c1cc2cc(O)ccc2s1`, the IC50 in experiment [1] is 1000 nM; in [2], 200 nM; in [4] it was 2000 nM. Further, the results for the inhibition in [3] and in [5] were 13% and 37%, respectively.
`COc1cccc(C(=O)c2cc3cc(OC)ccc3s2)c1`: the inhibition is 47% in experiment [7], -7% in experiment [5], 40% in [6] and 10% in experiment [14].
As for `O=C(c1cccc(O)c1)c1cc2cc(O)ccc2s1`, the results for the IC50 in [1], in experiment [2] and in experiment [4] were 200 nM, 100 nM and 400 nM, respectively. Moreover, the inhibition in experiment [3] was 12%; in experiment [5], 49%. In addition, the outcome in the experiment with STO was Active.
`O=C(c1cccc(O)c1)c1ccc2cc(O)ccc2c1`: the IC50 in experiment [1] turned out to be 2300 nM; in experiment [2] it was 1900 nM; in experiment [4], 2900 nM.
